Series [1] in a line: Solubility during SEC isolation in aCSF. The class given is physicochemical. The conditions noted are these: SEC isolation on Superdex 75 in aCSF pH 7.8. An outline of the steps: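 It stood 30 min–4 h at room temperature and was spun at 18,000g. Supernatant ran on a BSA-coated Superdex 75 column in aCSF at 0.5 mL min−1, A280 monitored, with fractions kept on ice.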
In the next series the test system is primary murine microglia. Description: Microglial uptake by confocal fluorescence microscopy. The class given is cell-based, murine (C57BL/6). The conditions noted are these: for uptake by primary microglia, unlabeled Aβ42: immunostained with AF488-conjugated secondary antibody. An outline of the steps:
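Microglia in glass-bottom dishes in serum- and GM-CSF-free medium at 37 °C. Conditions: 10 µM AF488-Aβ42 over time; various concentrations for 10 min; 5 µM labeled (imaged directly) or unlabeled Aβ42 (Ab9 1:5000, NL493 secondary). Fixed in 3.7% formaldehyde, DAPI, 40X confocal at fixed settings. ImageJ gave background-corrected cell fluorescence, or integrated density per nucleus. Two or three experiments.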

The conditions of series [2]: particularly at physiological pH; ref Jungbauer, et al., 2009; cited from earlier work.

Read-outs that look alike come from different tables or passages of the source.

For the substance “AF488-Aβ42 monomers: Aβ42 monomers labeled at primary amines with Alexa Fluor 488 TFP ester, isolated by SEC”, in series [1], the solubility result is on record as “solubility issues were not encountered”. For the same substance, the “uptake by primary microglia, AF488-labeled Aβ42” value in the series on primary murine microglia (5 µM, imaged directly) is on record as “not taken up readily”. For the same substance, the “internalization by microglia (confocal)” value in the series on primary murine microglia (10 µM, 37 °C, time course, 40X confocal, ImageJ quantitation) is listed as “Much lower levels”. With “unlabeled Aβ42 protofibrils: Aβ1–42 soluble protofibrils formed in aCSF and isolated by SEC”, the “uptake by primary microglia, unlabeled Aβ42” value with primary murine microglia (5 µM) is “rapid and extensive”. With “AF488-N-terminal-labeled Aβ42: N-terminally AF488-labeled Aβ42 of Jungbauer et al., 2009”, the solubility entry in series [2] is “limited solubility”. Regarding “unlabeled Aβ42 monomers: Aβ1–42 monomers isolated by SEC in aCSF”, the “uptake by primary microglia, unlabeled Aβ42” value in the series with primary murine microglia (5 µM) was “not taken up readily”.

Source of the values: PMC5018462 (Brain research, 2016).
